# ASAP1 GAP inh: blocks human ASAP1-stimulated Arf1 GTP hydrolysis. Q9ULH1. GDP FP detection. inhibition, % at 16.5 µM. 360,000 tested, 0.19% active. AID 624377; in the data active means inhibition above about 25%
# Target sequence (Q9ULH1 325-724 limits assumed): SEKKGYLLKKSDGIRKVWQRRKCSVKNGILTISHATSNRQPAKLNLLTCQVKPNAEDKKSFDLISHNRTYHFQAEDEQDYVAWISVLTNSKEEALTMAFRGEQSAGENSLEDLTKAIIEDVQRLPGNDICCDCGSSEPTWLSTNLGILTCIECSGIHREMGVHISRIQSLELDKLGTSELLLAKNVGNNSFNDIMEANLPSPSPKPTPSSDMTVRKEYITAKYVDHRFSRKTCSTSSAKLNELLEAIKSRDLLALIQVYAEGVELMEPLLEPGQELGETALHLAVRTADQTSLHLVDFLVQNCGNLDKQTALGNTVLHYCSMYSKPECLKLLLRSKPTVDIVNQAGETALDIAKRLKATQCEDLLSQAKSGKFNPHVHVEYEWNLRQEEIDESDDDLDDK
# esBAF inh: blocks esBAF chromatin remodeling in mouse ES cells; Bmi1-luciferase knock-in reporter, 24 h; 100% = twice the neutral-well signal; 350,000 tested, 2% active; AID 602393; reporter increase, % at 12.5 µM; in the data active means activation above about 40%; inconclusive means no clear call, values can overlap the other calls;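 further: a rise in the Bmi1 reporter signal indicates esBAF inhibition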
# ARFGAP1 inh: rat ARFGAP1 inhibition | Q62848 | Arfgap1-stimulated ARF1 GTP hydrolysis, GDP FP detection | inhibition, % at 16.5 µM | 360,000 tested, 0.26% active | AID 651572;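 active means inhibition above a per-plate limit, mean inhibition of low control wells plus 3 SD, cut at about 25% in these data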
# Target sequence (Q62848 1-136 limits assumed): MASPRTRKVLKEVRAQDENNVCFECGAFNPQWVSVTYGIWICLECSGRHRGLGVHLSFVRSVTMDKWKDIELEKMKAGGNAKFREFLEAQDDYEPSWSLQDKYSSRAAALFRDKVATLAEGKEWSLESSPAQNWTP
#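 material = rat Arfgap1 catalytic domain, aa 1-136 | also added = human ARF1(Δ1-17)-GTP substrate | compound dosing = one concentration, 16.5 µM, DMSO 1.26% | times = GTP hydrolysis reaction 2 h at 25 °C | measured by = FP, GDP Alexa 633 tracer displaced from anti-GDP antibody, 620/688 nm | evaluation = percent inhibition of Arfgap1-stimulated GTP hydrolysis | replication = single well per compound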
# SMARCA2 activ: SMARCA2 function activation, primary screen; MG213 cells, MMTV-luciferase reporter, dexamethasone, overnight; activation, % at 9.1 µM; 370,000 tested, 1% active; in the data active means activation above about 7.8%
# Ring1 derepress: de-represses Ring1 in mouse ESCs, confirming esBAF inhibition | 550 tested, under 10 active | shares compounds with esBAF inh | mouse ESC E14, Ring1 mRNA RT-qPCR fold change | fold change at 33 µM;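 active means Ring1 gene expression raised more than 2-fold over untreated cells in both replicates at either tested dose; inconclusive means only one replicate above 2-fold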;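 further: Ring1 transcript normalised to actin housekeeping signal by TaqMan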
# Fgf4 repress: esBAF inhibition confirmed by Fgf4 repression. shares compounds with esBAF inh. Fgf4 expression fold change at 33 µM. mouse ESC E14, Fgf4 mRNA qPCR fold change; hits give low values. 550 tested, 4% active;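 active means Fgf4 expression under 0.8 fold of control in both repeat measurements at one or both tested doses; inconclusive means under 0.8 fold in just a single repeat measurement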;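 further: Fgf4 transcript normalised to actin in duplex TaqMan qPCR; cells exposed to compound for 24 h before lysis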
# Bmi1 derepress: confirmation of esBAF inhibitors: Bmi1 de-repression in mouse ESCs | mouse ESE14 ES cells, Bmi1 mRNA qPCR fold; hits give high values | 550 tested, under 10 active | shares compounds with esBAF inh | fold change at 33 µM;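 active means Bmi1 expression fold change above 6 at either tested concentration, seen in replicate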;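 further: higher fold means more Bmi1 de-repression and stronger esBAF inhibition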
# A549 cytotox: kills or reduces viability of A549 cells; 550 tested, under 10 active; A549 cytotoxicity, plate reader; shares compounds with esBAF inh; cell viability change % (negative = cytotoxic), % at 25 µM, hits read low; call rule not given here
# HepG2 cytotox SP: kills or reduces viability of HepG2 cells. 550 tested, 4% active. shares compounds with esBAF inh. HepG2 cytotoxicity, plate reader; hits give low values. AID 743189. activity change, negative = inhibition, % at 25 µM; in the data active means activity change below about -50%
# HEK293 tox SP: kills or reduces viability of HEK293 cells; shares compounds with esBAF inh; AID 743190; activity change, negative = inhibition, % at 25 µM, hits read low; 550 tested, 3% active; HEK293 cytotoxicity, plate reader; in the data active means activity change below about -38%, passing the limit was not always enough
# Numbers stand for hits; - = inactive; ? = inconclusive; . = not tested or not shown. In the library only some 2.6% were active in any assay of this set; here they are far more common.
SMILES,ASAP1 GAP inh,esBAF inh,ARFGAP1 inh,SMARCA2 activ,Ring1 derepress,Fgf4 repress,Bmi1 derepress,A549 cytotox,HepG2 cytotox SP,HEK293 tox SP
Cc1ccc(C(=O)CN2C(=O)NC3(CCCCCC3)C2=O)c(C)c1,-,80,-,-,-,-,-,-,-,-
CCn1cnc2cc(NCc3ccc(OC)cc3)ccc21,-,56,-,-,-,?,-,-,-,-
NC(=O)c1sc2nc(-c3cccs3)ccc2c1N,-,59,-,-,-,-,-,-,-,-
C[C@@H]1CN([C@H](C)CO)C(=O)c2cc(NC(=O)Cc3cn(C)c4ccccc34)ccc2O[C@@H]1CN(C)C(=O)Nc1ccc2c(c1)OCO2,.,-,.,.,.,.,.,.,.,.
Cc1nc(-c2ccccc2)nc2[nH]ccc(=O)c12,-,64,-,-,2.2,?,-,-,-,-
CC(=O)Nc1cc2c3c(cccc3c1)-c1ccccc1-2,-,70,-,-,-,?,-,-,-,-
O=C(CSc1nccn1Cc1ccco1)Nc1ccc(F)cc1,-,-,-,-,.,.,.,.,.,.
CC/C(=N\NC(=O)c1cc(C2CC2)[nH]n1)c1ccccc1,-,56,-,-,-,-,-,-,-,-
COc1ccc(OC)c(CC(=O)Nc2ccc3c(c2)CCC3)c1,-,-,-,-,.,.,.,.,.,.
COc1cc(OC)c2c(-c3cccc(/C=C/c4ccc(F)cc4)c3)cc(=O)oc2c1,.,86,.,.,-,-,-,-,-,-
C[C@@H]1CCCCO[C@H](CN(C)C(=O)Nc2cccc3ccccc23)[C@H](C)CN([C@@H](C)CO)C(=O)c2cc(NC(=O)Nc3ccc(F)cc3)ccc2O1,.,-,.,.,.,.,.,.,.,.
Cc1noc(C)c1NC(=O)N(C)C[C@@H]1Oc2ccc(N(C)C)cc2CC(=O)N([C@H](C)CO)C[C@H]1C,.,-,.,.,.,.,.,.,.,.
CO[C@H]1CN(C)C(=O)c2cc(NS(=O)(=O)c3ccc(Cl)cc3)ccc2OC[C@@H](C)N(C(=O)NC(C)C)C[C@@H]1C,.,-,.,.,.,.,.,.,.,.
C[C@@H]1CN([C@H](C)CO)S(=O)(=O)c2ccc(Br)cc2O[C@H]1CN(C)C(=O)CN(C)C,.,-,.,.,.,.,.,.,.,.
NNC(=O)c1ccc(CSc2nc3ccccc3[nH]2)cc1,-,.,-,-,.,.,.,.,.,.
CCCC#Cc1cnc2c(c1)C(=O)N([C@@H](C)CO)C[C@H](C)[C@H](CN(C)C(=O)c1ccc(F)cc1)O2,.,-,.,.,.,.,.,.,.,.
O=C(c1cc(-c2ccc(O)cc2)on1)N1CCc2ccccc2C1,-,-,-,-,.,.,.,.,.,.
C[C@H]1CN([C@@H](C)CO)C(=O)c2cc(NC(=O)CCC(F)(F)F)ccc2O[C@@H]1CN(C)CC1CCCCC1,.,-,.,.,.,.,.,.,.,.
CC(CCc1ccccc1)NCC(O)c1ccc(O)c(C(N)=O)c1 (stereo not drawn),-,-,-,-,.,.,.,.,.,.
O=C(c1csc(Nc2ccccc2Cl)n1)N1CCCC1,-,54,-,-,-,-,-,-,-,-
O=c1cc(Nc2cccc(Br)c2)[nH]c(=O)[nH]1,-,.,-,-,.,.,.,.,.,.
CCn1c(SCc2ccccc2Cl)nc2ccccc21,-,57,-,-,-,-,-,-,-,-
C[C@@H]1CN([C@@H](C)CO)C(=O)c2cc(NS(=O)(=O)c3ccc(Cl)cc3)ccc2O[C@@H](C)CCCCO[C@@H]1CN(C)CC1CCCCC1,.,-,.,.,.,.,.,.,.,.
COc1cc2c(cc1NC(=O)c1cccc([N+](=O)[O-])c1)oc1ccccc12,-,.,-,-,.,.,.,.,.,.
O=C(Nc1ccc(SC(F)F)cc1)C12CCC(CC1)C2,-,56,-,-,-,?,-,-,-,-
NC(=O)c1ccccc1-c1nc(-c2ccccc2)no1,-,74,-,-,-,-,-,-,-,-
COc1ccc(CNC(=O)Nc2cccc(C)c2)cc1,-,67,-,-,-,-,-,-,-,-
Nc1ccc(C#Cc2ccc3c(=O)c4ccccc4oc3c2)cc1,-,79,-,-,-,0.56,-,-,-,-
CCOc1ccc(NC(=O)CNC(=O)c2nn(-c3ccc(OC)c(OC)c3)c(=O)c3ccccc23)cc1,-,-,-,-,.,.,.,.,.,.
